Square brackets hold non-standard residues; d marks the D form. Ends that are not written are not given here. * marks the point of attachment. FITC = O=C1OC2(c3ccc(O)cc3Oc3cc(O)ccc32)c2ccc(NC(=S)*)cc21; Stearoyl = CCCCCCCCCCCCCCCCCC(=O)*; Palmitoyl = CCCCCCCCCCCCCCCC(=O)*; Myristoyl = CCCCCCCCCCCCCC(=O)*; Aib = CC(C)(N)C(=O)O; Ahx = NCCCCCC(=O)O
Experiments:
[1] = target: HSA (Homo sapiens, UniProt P02768); test: Albumin binding affinity by surface plasmon resonance; details: for k a / k d: SPR, BIAcoT200 system, HSA; for Kd: human, HSA (human serum albumin), surface plasmon resonance
[2] = Plasma stability test in human plasma with or without HSA; format: in vitro ADME
How it was run: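 Albumin-depleted human plasma was prepared with a blue-dye albumin removal kit. Test peptides at a final 1 mg L−1 were incubated at 37 °C in human plasma with or without HSA. Samples were taken at time points from 0 to 144 h and analysed by LC-MS/MS.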

[3] = test system: db/db mice; test: Oral glucose tolerance test; format: in vivo
How it was run: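 Male db/db mice were fasted overnight and split into five groups. They received saline or test compound s.c. at 10, 30, 90 or 150 nmol kg−1, half an hour before an oral glucose load of 2.0 g kg−1. Blood glucose was read by handheld glucometer before and 15, 30, 60 and 120 min after the load. Data are mean ± SD with one-way ANOVA.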

[4] = test system: GK rats; test: Modified multiple OGTTs; format: in vivo
How it was run: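 Male GK rats (purchased at 6–8 weeks) got one s.c. dose of saline, test compound (10, 30, 90 nmol kg−1) or a reference GLP-1 analog (90 nmol kg−1). Repeated oral glucose challenges followed, the first at 0.5 h after dosing. Glucose was read by glucometer. AUCs were taken for 0–2, 72–74 and 144–146 h, and the percent AUC reduction was calculated versus saline.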

[5] = test system: db/db mice; test: Hypoglycemic duration test; format: in vivo; details: non-fasted db/db mice
How it was run: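 Non-fasted db/db mice with free food and water got one s.c. dose of saline, a reference GLP-1 analog (90 nmol kg−1) or test compound (10, 30, 90 nmol kg−1). Tail-vein blood was sampled at 0, 0.5, 1, 2, 4, 8, 24, 36, 48, 72, 120, 168 and 216 h, with glucose by glucometer. Hypoglycemic duration was the time BGL stayed under 8.35 mmol L−1. Data are mean ± SD; one-way ANOVA.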

[6] = Pharmacokinetic study in rhesus monkey; format: in vivo; details: plasma, sc
How it was run: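 Male rhesus monkeys received one s.c. dose of test compound at 10, 30 or 90 nmol kg−1. Blood was drawn pre-dose and at 1, 2, 4, 8, 24, 36, 48, 72, 96, 120, 144 and 168 h. Intact peptide and free GLP-1 (A8Aib) in plasma were quantified by LC-MS/MS.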

[7] = test system: db/db mice; test: Chronic in vivo study, 8 weeks, db/db mice; details: for ALT / AST / HDL / LDL / LDL/HDL / TC / TG: db/db mice serum, 8 weeks twice-weekly s.c.; for decrease of OGTT AUC after 8 week treatment compared with day 0: n = 8
How it was run: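 Male db/db mice (purchased at 6–8 weeks, housed six per cage, 12 h light–dark) got twice-weekly s.c. saline, a reference GLP-1 analog (90 nmol kg−1) or test compound (10, 30, 90 nmol kg−1) for eight weeks. Blood biochemical parameters were measured on an automatic biochemical analyzer. Pancreas was paraffin-embedded and H&E-stained. Data are mean ± SD; one-way ANOVA, P < 0.05.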

[8] = human plasma without albumin (HSA-free)
[9] = single s.c. 10 nmol kg^−1, n = 8
[10] = single s.c. 30 nmol kg^−1, n = 8
[11] = single s.c. 90 nmol kg^−1, n = 8

HSA, sequence (P02768 25-609): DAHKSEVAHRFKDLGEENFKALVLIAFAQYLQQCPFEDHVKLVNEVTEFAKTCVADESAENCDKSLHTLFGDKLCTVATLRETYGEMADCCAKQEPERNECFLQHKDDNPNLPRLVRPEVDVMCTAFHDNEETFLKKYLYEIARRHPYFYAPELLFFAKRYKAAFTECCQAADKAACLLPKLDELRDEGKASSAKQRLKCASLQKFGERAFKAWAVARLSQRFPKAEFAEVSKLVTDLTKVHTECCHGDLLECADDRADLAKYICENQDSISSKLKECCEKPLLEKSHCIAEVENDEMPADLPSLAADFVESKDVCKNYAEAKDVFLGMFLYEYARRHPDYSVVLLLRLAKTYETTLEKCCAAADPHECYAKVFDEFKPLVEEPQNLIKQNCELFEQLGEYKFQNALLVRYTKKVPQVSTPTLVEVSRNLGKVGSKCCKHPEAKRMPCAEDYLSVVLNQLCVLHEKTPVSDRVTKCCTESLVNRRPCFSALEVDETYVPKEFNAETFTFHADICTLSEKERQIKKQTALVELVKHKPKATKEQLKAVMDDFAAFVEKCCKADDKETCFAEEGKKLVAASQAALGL

{FITC-Ahx}-EK(Palmitoyl)YEEYEGGGGSGGGGSFNPRH[Aib]EGTFTSDVSSYLEGQAAKEFIAWLVKGRG (N-terminus assumed) [PES05]
k a [1]: 8900 M⁻¹ s⁻¹
k d [1]: 0.0722 s⁻¹
Kd [1]: 8.11 µM

{FITC-Ahx}-EYEK(Myristoyl)EYEGGGGSGGGGSFNPRH[Aib]EGTFTSDVSSYLEGQAAKEFIAWLVKGRG (N-terminus assumed) [PES10]
k a [1]: 12900 M⁻¹ s⁻¹
k d [1]: 0.0328 s⁻¹
Kd [1]: 2.54 µM

{FITC-Ahx}-EYK(Palmitoyl)EEYEGGGGSGGGGSFNPRH[Aib]EGTFTSDVSSYLEGQAAKEFIAWLVKGRG (N-terminus assumed) [PES08]
k a [1]: 26700 M⁻¹ s⁻¹
k d [1]: 0.0942 s⁻¹
Kd [1]: 3.53 µM

{FITC-Ahx}-EYEEYK(Palmitoyl)EGGGGSGGGGSFNPRH[Aib]EGTFTSDVSSYLEGQAAKEFIAWLVKGRG (N-terminus assumed) [PES17]
k a [1]: 12000 M⁻¹ s⁻¹
k d [1]: 0.0627 s⁻¹
Kd [1]: 5.21 µM

{FITC-Ahx}-EYEK(Stearoyl)EYEGGGGSGGGGSFNPRH[Aib]EGTFTSDVSSYLEGQAAKEFIAWLVKGRG (N-terminus assumed) [PES12]
k a [1]: 21700 M⁻¹ s⁻¹
k d [1]: 0.0531 s⁻¹
Kd [1]: 2.45 µM

{FITC-Ahx}-EYEEYEK(Stearoyl)GGGGSGGGGSFNPRH[Aib]EGTFTSDVSSYLEGQAAKEFIAWLVKGRG (N-terminus assumed) [PES21]
k a [1]: 11400 M⁻¹ s⁻¹
k d [1]: 0.036 s⁻¹
Kd [1]: 3.16 µM

{FITC-Ahx}-EK(Myristoyl)YEEYEGGGGSGGGGSFNPRH[Aib]EGTFTSDVSSYLEGQAAKEFIAWLVKGRG (N-terminus assumed) [PES04]
k a [1]: 1240 M⁻¹ s⁻¹
k d [1]: 0.0332 s⁻¹
Kd [1]: 26.7 µM

{FITC-Ahx}-K(Myristoyl)EYEEYEGGGGSGGGGSFNPRH[Aib]EGTFTSDVSSYLEGQAAKEFIAWLVKGRG (N-terminus assumed) [PES01]
k a [1]: 6900 M⁻¹ s⁻¹
k d [1]: 0.0182 s⁻¹
Kd [1]: 2.66 µM

{FITC-Ahx}-EYEEYEK(Palmitoyl)GGGGSGGGGSFNPRH[Aib]EGTFTSDVSSYLEGQAAKEFIAWLVKGRG (N-terminus assumed) [PES20]
k a [1]: 3180 M⁻¹ s⁻¹
k d [1]: 0.0534 s⁻¹
Kd [1]: 16.8 µM

{FITC-Ahx}-EK(Stearoyl)YEEYEGGGGSGGGGSFNPRH[Aib]EGTFTSDVSSYLEGQAAKEFIAWLVKGRG (N-terminus assumed) [PES06]
k a [1]: 18800 M⁻¹ s⁻¹
k d [1]: 0.0922 s⁻¹
Kd [1]: 4.9 µM

{FITC-Ahx}-EYK(Stearoyl)EEYEGGGGSGGGGSFNPRH[Aib]EGTFTSDVSSYLEGQAAKEFIAWLVKGRG (N-terminus assumed) [PES09]
k a [1]: 12100 M⁻¹ s⁻¹
k d [1]: 0.0531 s⁻¹
Kd [1]: 4.32 µM

{FITC-Ahx}-K(Stearoyl)EYEEYEGGGGSGGGGSFNPRH[Aib]EGTFTSDVSSYLEGQAAKEFIAWLVKGRG (N-terminus assumed) [PES03]
k a [1]: 12800 M⁻¹ s⁻¹
k d [1]: 0.0322 s⁻¹
Kd [1]: 2.51 µM

{FITC-Ahx}-EYEEK(Palmitoyl)YEGGGGSGGGGSFNPRH[Aib]EGTFTSDVSSYLEGQAAKEFIAWLVKGRG (N-terminus assumed) [PES14]
k a [1]: 14500 M⁻¹ s⁻¹
k d [1]: 0.0101 s⁻¹
Kd [1]: 0.696 µM
half-life at 1 mg L^−1 ([2]; human plasma with HSA): > 72 h
half-life at 1 mg L^−1 [2, 8]: 60.1 h
glucose AUC in OGTT ([3]; single s.c. 90 nmol kg^−1, AUC0–120 min): 780.17 nmol/L/min
glucose AUC in OGTT ([3]; single s.c. 150 nmol kg^−1, AUC0–120 min): 738.56 nmol/L/min
AUC-lowering percentage in third OGTT (144–146 h) versus placebo [4, 9]: 22.1%
AUC-lowering percentage in third OGTT (144–146 h) versus placebo [4, 10]: 31.0%
AUC-lowering percentage in third OGTT (144–146 h) versus placebo [4, 11]: 44.7%
time hypoglycemic effects maintained ([5]; single s.c. 10 nmol kg^−1): more than 120 h
decrease of BGL AUC for 0–192 h compared with saline [5, 9]: 38.4%
time hypoglycemic effects maintained ([5]; single s.c. 30 nmol kg^−1): > 168 h
decrease of BGL AUC for 0–192 h compared with saline [5, 10]: 49.3%
duration for BGLs rebound over 8.35 mmol L^−1 [5, 10]: 22.3 h
time hypoglycemic effects maintained ([5]; single s.c. 90 nmol kg^−1): > 216 h
decrease of BGL AUC for 0–192 h compared with saline [5, 11]: 65.0%
duration for BGLs rebound over 8.35 mmol L^−1 [5, 11]: 50.8 h
time for BGLs to reach the normoglycemic value ([5]; single s.c. 30 and 90 nmol kg^−1): ≤ 2 h
half-life ([6]; 10 nmol kg^−1): 62.6 h
half-life ([6]; 30 nmol kg^−1): 78.8 h
half-life ([6]; 90 nmol kg^−1): 95.1 h
ALT ([7]; 10 nM kg^−1, mean ± SD n = 8): 59.2 ± 2.8 IU L^−1
AST ([7]; 10 nM kg^−1, mean ± SD n = 8): 158 ± 12.2 IU L^−1
HDL ([7]; 10 nM kg^−1, mean ± SD n = 8): 2.5 ± 0.6 mmol/L
LDL ([7]; 10 nM kg^−1, mean ± SD n = 8): 1.6 ± 0.3 mmol/L
LDL/HDL ([7]; 10 nM kg^−1, mean ± SD n = 8): 0.64 ± 0.19
TC ([7]; 10 nM kg^−1, mean ± SD n = 8): 4.8 ± 0.6 mmol/L
TG ([7]; 10 nM kg^−1, mean ± SD n = 8): 1.1 ± 0.1 mmol/L
ALT ([7]; 30 nM kg^−1, mean ± SD n = 8): 55.0 ± 4.0 IU L^−1
AST ([7]; 30 nM kg^−1, mean ± SD n = 8): 140 ± 9.9 IU L^−1
HDL ([7]; 30 nM kg^−1, mean ± SD n = 8): 2.5 ± 0.5 mmol/L
LDL ([7]; 30 nM kg^−1, mean ± SD n = 8): 1.4 ± 0.2 mmol/L
LDL/HDL ([7]; 30 nM kg^−1, mean ± SD n = 8): 0.44 ± 0.15
TC ([7]; 30 nM kg^−1, mean ± SD n = 8): 4.4 ± 0.3 mmol/L
TG ([7]; 30 nM kg^−1, mean ± SD n = 8): 1.0 ± 0.7 mmol/L
area and number of pancreatic islets ([7]; db/db mice, 8 weeks, H&E staining, compared with saline): increased
reduction of LDL/HDL ratio ([7]; db/db mice, after 8 week exposure): up to 47%
insulin immunoreactivity ([7]; db/db mice, chronic treatment 8 weeks, pancreas sections): preserved proper insulin immunoreactivity
decrease of OGTT AUC after 8 week treatment compared with day 0 ([7]; db/db mice, twice-weekly s.c. 10 nmol kg^−1, 8 weeks): 17.1%
decrease of OGTT AUC after 8 week treatment compared with day 0 ([7]; db/db mice, twice-weekly s.c. 30 nmol kg^−1, 8 weeks): 28.9%
decrease of OGTT AUC after 8 week treatment compared with day 0 ([7]; db/db mice, twice-weekly s.c. 90 nmol kg^−1, 8 weeks): 58.2%
body weight gain, food intake and fat% ([7]; db/db mice, twice-weekly s.c. 10, 30 and 90 nmol kg^−1, 56 days, vs saline): obviously reduction

{FITC-Ahx}-EYEEYEK(Myristoyl)GGGGSGGGGSFNPRH[Aib]EGTFTSDVSSYLEGQAAKEFIAWLVKGRG (N-terminus assumed) [PES19]
k a [1]: 2500 M⁻¹ s⁻¹
k d [1]: 0.0222 s⁻¹
Kd [1]: 8.73 µM

{FITC-Ahx}-EYEEYK(Myristoyl)EGGGGSGGGGSFNPRH[Aib]EGTFTSDVSSYLEGQAAKEFIAWLVKGRG (N-terminus assumed) [PES16]
k a [1]: 11000 M⁻¹ s⁻¹
k d [1]: 0.0192 s⁻¹
Kd [1]: 1.74 µM

{FITC-Ahx}-EYK(Myristoyl)EEYEGGGGSGGGGSFNPRH[Aib]EGTFTSDVSSYLEGQAAKEFIAWLVKGRG (N-terminus assumed) [PES07]
k a [1]: 8240 M⁻¹ s⁻¹
k d [1]: 0.0632 s⁻¹
Kd [1]: 7.61 µM

{FITC-Ahx}-EYEEK(Stearoyl)YEGGGGSGGGGSFNPRH[Aib]EGTFTSDVSSYLEGQAAKEFIAWLVKGRG (N-terminus assumed) [PES15]
k a [1]: 21800 M⁻¹ s⁻¹
k d [1]: 0.0112 s⁻¹
Kd [1]: 0.512 µM
half-life at 1 mg L^−1 ([2]; human plasma with HSA): 56.5 h
half-life at 1 mg L^−1 [2, 8]: 48.5 h

{FITC-Ahx}-EYEK(Palmitoyl)EYEGGGGSGGGGSFNPRH[Aib]EGTFTSDVSSYLEGQAAKEFIAWLVKGRG (N-terminus assumed) [PES11]
k a [1]: 8380 M⁻¹ s⁻¹
k d [1]: 0.0782 s⁻¹
Kd [1]: 9.33 µM

{FITC-Ahx}-EYEEK(Myristoyl)YEGGGGSGGGGSFNPRH[Aib]EGTFTSDVSSYLEGQAAKEFIAWLVKGRG (N-terminus assumed) [PES13]
k a [1]: 11000 M⁻¹ s⁻¹
k d [1]: 0.00422 s⁻¹
Kd [1]: 0.383 µM
half-life at 1 mg L^−1 ([2]; human plasma with HSA): 68.7 h
half-life at 1 mg L^−1 [2, 8]: 64.4 h

{FITC-Ahx}-EYEEYK(Stearoyl)EGGGGSGGGGSFNPRH[Aib]EGTFTSDVSSYLEGQAAKEFIAWLVKGRG (N-terminus assumed) [PES18]
k a [1]: 11400 M⁻¹ s⁻¹
k d [1]: 0.036 s⁻¹
Kd [1]: 3.16 µM

Reference: paper PMC9049141 (RSC Advances, 2020)
